Test results from ChEMBL document CHEMBL4513216, “Probing the Open Global Health Chemical Diversity Library for Multistage-Active Starting Points for Next-Generation Antimalarials” (ACS Infect Dis, 2020).

Assay: Toxicity liver stage against HepG2, at 10uM
Type: cell-based
Set-up: test concentration 10 uM, cell line HepG2-A16-CD81EGFP
Conditions: human, HepG2-A16-CD81EGFP cells; read-out: INHIBITION
Summary of the method: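 Uninfected HepG2-A16-CD81EGFP cells, 3 × 10^3 per well, 1536-well, plated on prespotted compound at 10 μM final, parasite-free screening media added to match infected plates; puromycin 10 μM positive, DMSO 0.5% negative; run in parallel with 48 h PbLuc assay at 37 °C, 5% CO2; viability by CellTiter-Glo luminescence, normalized to controls.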

Row | SMILES | cytotoxicity at 10 µM [%]
1 | O=C(Cc1ccccc1)N1CCC2(CCN2Cc2ccc(F)cc2)C1 (centres undefined) | 2.17
2 | O=C(O)c1cc(S(=O)(=O)Nc2ccc(Cl)cc2)cc2c1OCCO2 | 2.33
3 | COc1ccccc1OCCN1CCCC(c2noc(C3CC3)n2)C1 (centres undefined) | 1.26
4 | CN(C)[C@H]1CCCCN(C(=O)COCc2nc3cc(F)ccc3[nH]2)C1 | 0.185
5 | Cn1cc(CN2CC[C@@H]3[C@@H]2CCN3C(=O)Cc2cccc(F)c2)cn1 | -80
6 | Cc1ccc(F)c(C(=O)N2CCC(Nc3ccc(C)nn3)CC2)c1 | -3.78
7 | CCN1CCN(C)C2(CCN(Cc3ccsc3)CC2)C1=O | 0.317
8 | COCCN1CCN(S(=O)(=O)C2CC2)Cc2ccc(C)nc21 | 3.38
9 | N#Cc1cccc(N2CCC(CO)(CCOc3ccccc3)CC2)n1 | -42.8
10 | COc1ccc(Cc2noc(C3=NN(C)C(=O)CC3)n2)cc1OC | 13.3
11 | CCC(=O)Nc1ccc(N2CCC(OC)CC2)c(C(F)(F)F)c1 | 5.72
12 | COCCN(CCOC)Cc1nc2c(cnn2C)c(=O)[nH]1 | -9.73
13 | CN(CC1CC1)c1ccc2ccc(C(=O)NCCN3CCOCC3)cn12 | 5.57
14 | O=C(Nc1cccnc1)NC1CCN(c2ccccc2OC(F)F)C1 (centres undefined) | 12.1
15 | CC(C)N(C)C(=O)C1=NOC2(CCN(C(=O)c3cccn3C)C2)C1 (centres undefined) | -122
16 | CCOCC1c2c(ncn2C)CCN1C(=O)c1ccoc1 (centres undefined) | -103
17 | CC(NCC1CCN(CCO)CC1)c1ccc(F)c(Cl)c1 (centres undefined) | -9.04
18 | Cc1nc(C)n(CC2CN(Cc3cccnc3)Cc3nccn3C2)n1 (centres undefined) | -141
19 | COc1ccccc1N1CCC(CNCc2cccc(OC)c2OC)C1 (centres undefined) | 0.445
20 | CS(=O)(=O)N1CCO[C@@H]2CCN(Cc3ccncc3)CC[C@H]21 | 1.15
21 | Cc1nc(CC(=O)N2CCN(Cc3ccc(C#N)cc3)CC2)cs1 | 1.91
22 | Cc1[nH]c2c(C)ccc(C)c2c1CC(=O)NCCNc1cccnc1 | 0.393

Row | SMILES | cytotoxicity at 10 µM [%]
23 | CCC(=O)NC1CCN(c2cccc(CC)c2)CC1 | -4.16
24 | COC(=O)c1ccoc1CN(C)CC(=O)N(C)C | 3.39
25 | CCOc1cccc(CNC(=O)C(C)(C)C#N)c1OC(F)F | -45.5
26 | CN(C)C(=O)C1OC2(CCN(C(=O)c3ccoc3)CC2)c2ccccc21 (centres undefined) | 5.63
27 | O=C(COc1ccc(F)cc1)N1CCO[C@H]2[C@@H](OCC3CC3)CC[C@@H]21 | -101
28 | CCn1cnnc1CNC(=O)NC(c1cccs1)C1CCCC1 (centres undefined) | -11.2
29 | COc1ccc(-c2nccnc2C2CCN(C(C)=O)CC2)cc1 | -4.43
30 | Nc1c(N2CCOCC2)ncnc1N1CCOCC1 | -1.31
31 | COc1c(C)cc(C(C(=O)O)N(C)Cc2ccn[nH]2)cc1C (centres undefined) | 2.82
32 | c1ccc(N2CCOC(Cc3cccnc3)C2)cc1 (centres undefined) | -26.3
33 | CC(C)(C)c1cnc(CN2CCC(NC(=O)Nc3ccccc3)CC2)o1 | -12.3
34 | O=C(N1CCOCC1)[C@@]12CCO[C@@H]1CCN(CCN1CCCCC1)C2 | -3.78
35 | CCO[C@@H]1C[C@H]2CN(S(=O)(=O)c3cccs3)CCN2C1 | 8.52
36 | CC(C)COC[C@@H]1CC[C@H]2[C@H](CCN2C(=O)c2ccncc2F)O1 | -0.58
37 | Cc1cc(=O)[nH]c(SC(C)C(=O)N2CCCN(C3CCCC3)CC2)n1 (centres undefined) | -8.04
38 | Cc1cccc2cc(C(=O)N3CCSCC3)n(C)c12 | 6.25
39 | c1cc(CN2CCCn3cnc(COCC4CC4)c3C2)co1 | -74.2
40 | CCN(CCN1CCCCCC1)C(=O)COc1cccnc1 | 12.6
41 | CCCn1ncc(C(=O)N(C)Cc2cc(C3CC3)[nH]n2)c1C | -4.65
42 | CCN(CC)CCNS(=O)(=O)c1cccc(CSC)c1 | -7.99
43 | CNS(=O)(=O)c1cccc(C(C)NCc2ccncc2)c1 (centres undefined) | -2.53
44 | Cc1cc(CNC(=O)NCc2ccccc2N2CCOCC2)no1 | 1.15

Row | SMILES | cytotoxicity at 10 µM [%]
45 | Cc1ccc(CN2CC[C@@H](NS(C)(=O)=O)[C@@H]2Cc2ccncc2)o1 | -3.18
46 | Cn1cc(CN2CC[C@@H]3[C@@H](CO[C@H]3CNC(=O)c3ccco3)C2)cn1 | -142
47 | COCCCNC(=O)C(C)n1cc(Br)cn1 (centres undefined) | 12.2
48 | Cc1[nH]nc2ncc(C(=O)N3CCN(CC(O)C(C)(C)C)CC3)cc12 (centres undefined) | 4.41
49 | Cn1cc(S(=O)(=O)Nc2ccc3[nH]c(C4CCC4)nc3c2)cn1 | -8.36
50 | CC(=O)Nc1ccc2c(c1)CN(C(=O)c1ccco1)CC2 | 6.17
51 | COc1ccc2cnn(CC(=O)NCC3CCCO3)c(=O)c2c1OC (centres undefined) | 4.81
52 | Cc1ncc(-c2ccnc(N3CC[C@H](O)C3)n2)c(-c2cccnc2)n1 | -8.49
53 | CC(CN1CCOCC1)OC(=O)c1ccccc1I (centres undefined) | -6.37
54 | COc1cc(CNc2nc(C3CC3)no2)cc(OC)c1OC | -0.291
55 | COc1ccc2c(c1)C(=O)NC1(CC2)CCN(Cc2cccnc2)C1 (centres undefined) | 0.295
56 | N#Cc1ccc(F)c(CN2CCNC(=O)C2c2cccs2)c1 (centres undefined) | 11.5
57 | CCOC(=O)C1CCN(c2nccc(-n3nc(C)cc3C)n2)CC1 | -8.99
58 | O=C(NCc1ccccc1CN1CCC(O)CC1)Nc1ccncc1 | -13.1
59 | Cc1ncsc1CNc1cc(N2CCCC2CO)ncn1 (centres undefined) | -12.5
60 | Cc1noc2nc(C3CCCN(Cc4cccnc4)C3)cc(C(F)F)c12 (centres undefined) | -30.3
61 | NC(=O)c1ccc(NC(=O)c2ccncc2Cl)cn1 | 8.29
62 | CC(=O)N(C)C1CCN(C(=O)NCCc2cc(F)ccc2F)CC1 | -7.76
63 | CC(C)c1nnc(NC(=O)CCc2cc(F)ccc2F)[nH]1 | -16.9
64 | COc1ccc(OC2CCN(C(=O)c3ccc(C)[nH]c3=O)CC2)cc1 | -3.22
65 | CC(NS(C)(=O)=O)C(=O)Nc1ccc2oc(C3CC3)nc2c1 (centres undefined) | 2.78
66 | CCOCc1ccc(NCc2cnc(N3CCN(C)CC3)nc2)cc1 | 12.1

Row | SMILES | cytotoxicity at 10 µM [%]
67 | CC(NCc1nnc2n1CCCC2)c1nc(Cc2ccccc2)no1 (centres undefined) | -45.1
68 | C/C(=C\c1ccco1)CN(C)C(C)c1ccccn1 (centres undefined) | -3.49
69 | CC(C)NC(=O)c1noc2c1CN(Cc1cnn(C)c1)CC2 | 6.59
70 | Cc1ccn2ncc(C(=O)N3CCCC(n4cccn4)C3)c2n1 (centres undefined) | -24.3
71 | CCN(CC)C(=O)c1ccn(COc2cc(C)cc(C)c2)n1 | 13.9
72 | Cc1noc(C)c1-c1cc(CCC2CN(C(=O)CN)CCO2)ncn1 (centres undefined) | 2.89
73 | O=C(CCc1ccccc1)NCC1CCN(Cc2ccsc2)CC1 | 5.27
74 | CN(C)CCN1C[C@@H]2CN(c3ccccc3)C[C@@H]2C1=O | -94
75 | CCN(CC1CN(Cc2nc(C3CC3)no2)CCO1)c1cccnn1 (centres undefined) | 14.9
76 | Cc1ccc(-c2nc(CN3CCOCS3(=O)=O)c(C)o2)cc1 | -0.724
77 | C[C@H]1C[C@H]2CN(C(=O)c3ccncn3)CC[C@H]2O1 | -20.9
78 | CC(C)Nc1nc2c(c(N(C)C)n1)CCN(Cc1nccn1C)CC2 | 1.35
79 | CC(C1CC1)N(C)C(=O)c1ccc(-n2ncc(C#N)c2N)cc1 (centres undefined) | 3.51
80 | CC(C)c1nnc2n1CCN(C(=O)c1ccnc(N(C)C)c1)C2 | 3.06
81 | COc1ncccc1CN1C[C@H]2CCN(c3ccc(C)nn3)C[C@H]2C1 | 4.59
82 | CCOc1cc(=O)n2c(c1C(=O)OCc1ccc(OC)cc1)CCCC2 | 5.95
83 | CNC(=O)[C@@]12CCO[C@@H]1CCN(Cc1scnc1C)C2 | 6.12
84 | COCCNc1cc(C(=O)N2CCOCC2)nc(C)n1 | 0.598
85 | COCCn1nc(C(=O)N2CCOCC2C)ccc1=O (centres undefined) | -8.97
86 | O=C(c1cnn2c1OCCC2)N1CCN(C/C=C/c2ccccc2)CC1 | 9.28
87 | CCc1ccc(NC(=O)N2C[C@H]3CC[C@@]4(N=C(C)N(C)C4=O)[C@H]3C2)cc1 | 11
88 | CC(C)c1noc(CN2CCCN(Cc3cccs3)CC2)n1 | -6.86

Row | SMILES | cytotoxicity at 10 µM [%]
89 | Cc1nn(CC(C)C)c(N(C)C)c1CNCc1ccccc1CO | -15.2
90 | O=C(c1ccco1)N1CCO[C@@H]2CNCC[C@@H]2C1 | -75.2
91 | COCC(=O)N1CC[C@H]2OCC[C@@]2(c2nc(C)no2)C1 | -0.461
92 | Cc1cccc(C(=O)N2CC[C@@H]3CN(c4ncccn4)CCO[C@@H]3C2)c1 | -71.6
93 | CN(C)C(=O)c1cn[nH]c1C1CCCN1Cc1c[nH]cn1 (centres undefined) | -3.3
94 | CCN(CC1CCCO1)C(=O)Nc1cc(C)ccc1S(C)(=O)=O (centres undefined) | -12.5
95 | O=C(NCc1nnc2n1CCCCC2)N1CCC2(CCCCC2)C1 | -13.4
96 | Fc1ccc(C2CN(CCc3ccncc3)CCO2)cc1 (centres undefined) | 11
97 | CN1N=C(C(=O)N2CCCC(n3ccnc3)C2)CCC1=O (centres undefined) | -13.2
98 | CCC(CNS(=O)(=O)c1c[nH]cn1)Oc1ccccc1F (centres undefined) | 7.22
99 | O=C(c1ccco1)N1CCCC12CCN(c1ncccn1)CC2 | 3.23
100 | COc1cc(N2CCC3(CCN(Cc4csc(C)n4)C3)CC2)ncn1 | -118
101 | Cc1ccc(CN(C)CC2(O)CCCN(C)C2)o1 (centres undefined) | -8.08
102 | CS(=O)(=O)NCC(=O)N[C@H]1CN(c2cnccn2)C[C@@H]1C1CC1 | -7.24
103 | Cc1cnc(NC2CCN(CC(=O)Nc3ccccc3)CC2)nc1C | -5.47
104 | CCc1nccn1C1CCCN(C(=O)c2ccc3[nH]nnc3c2)C1 (centres undefined) | 7.15
105 | O=C(CCNS(=O)(=O)c1ccccc1)N1CCOC(c2ccccc2)C1 (centres undefined) | 6.6
106 | Cc1nc(C(=O)N2CCCN(Cc3cnn(C)c3)CC2)ccc1C#N | -0.514
107 | CCn1cnnc1C1CCCN(C(=O)COc2ccc(Cl)cc2)C1 (centres undefined) | -5.26
108 | Cc1ccc(C(NC(=O)C2CC2)c2cccc(S(C)(=O)=O)c2)cc1 (centres undefined) | -9.8
109 | CCC(CC)C(=O)N1CCCc2c(cnn2C)C1 | 6.55
